Data as given in ChEMBL document CHEMBL1127395, “Synthesis and antimicrobial activity of novel 3-[(aminopyrimidiniumyl)thio]methyl cephalosporins” (1994).
Converted amounts (≈) assume the structure as drawn.

Key:
[1] = test system: Enterobacter cloacae; assay: In vitro minimum inhibitory concentration for Enterobacter cloacae (ATCC-27508) by agar dilution method; format: functional; conditions: Enterobacter cloacae; read-out: MIC
Procedure, shortened: (§1)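 Two-fold serial dilutions of each compound dispersed in Mueller-Hinton agar; plates spot-inoculated with 2 μL of standard test strain at 10^7 CFU/mL, incubated 37 °C for 20 h; MIC read as lowest concentration inhibiting growth.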

[2] = test system: Proteus vulgaris; assay: In vitro minimum inhibitory concentration for Proteus vulgaris (ATCC-6059) by agar dilution method; format: functional; conditions: Proteus vulgaris; read-out: MIC; procedure, shortened: as §1
[3] = test system: Klebsiella pneumoniae; assay: In vitro minimum inhibitory concentration for Klebsiella pneumoniae (ATCC-10031) by agar dilution method; format: functional; conditions: Klebsiella pneumoniae; read-out: MIC
[4] = test system: Pseudomonas aeruginosa; assay: In vitro minimum inhibitory concentration for Pseudomonas aeruginosa (ATCC 10145) by agar dilution method; format: functional; procedure, shortened: as §1
[5] = test system: Klebsiella aerogenes; assay: In vitro minimum inhibitory concentration for Enterobacter aerogenes (ATCC-29751) by agar dilution method; format: functional; conditions: Klebsiella aerogenes; read-out: MIC; procedure, shortened: as §1
[6] = test system: Staphylococcus epidermidis; assay: In vitro minimum inhibitory concentration for Staphylococcus epidermidis (ATCC-12228) by agar dilution method; format: functional; conditions: Staphylococcus epidermidis; read-out: MIC; procedure, shortened: as §1
[7] = test system: Pseudomonas aeruginosa; assay: In vitro minimum inhibitory concentration for Pseudomonas aeruginosa (ATCC-27853) by agar dilution method; format: functional; conditions: Pseudomonas aeruginosa; read-out: MIC; procedure, shortened: as §1
[8] = test system: Staphylococcus aureus; assay: In vitro minimum inhibitory concentration for Staphylococcus aureus (ATCC 6538p) by agar dilution method; format: functional; conditions: Staphylococcus aureus, ATCC 6538p; read-out: MIC; procedure, shortened: as §1
[9] = test system: Citrobacter freundii; assay: In vitro minimum inhibitory concentration for Citrobacter freundii (ATCC-8090) by agar dilution method; format: functional; conditions: Citrobacter freundii; read-out: MIC; procedure, shortened: as §1
[10] = test system: Salmonella typhimurium; assay: In vitro minimum inhibitory concentration for Salmonella Typhimurium (ATCC-14028) by agar dilution method; format: functional, Salmonella enterica subsp. enterica serovar Typhimurium; conditions: Salmonella enterica; read-out: MIC; procedure, shortened: as §1
[11] = test system: Escherichia coli; assay: In vitro minimum inhibitory concentration for Escherichia coli (ATCC-10536) by agar dilution method; format: functional; conditions: Escherichia coli; read-out: MIC; procedure, shortened: as §1
[12] = test system: Serratia marcescens; assay: In vitro minimum inhibitory concentration for Serratia marcescens (ATCC-27117) by agar dilution method; format: functional; conditions: Serratia marcescens; read-out: MIC; procedure, shortened: as §1

Structure (SMILES) | MIC [1] [µg/mL] | MIC [2] [µg/mL] | MIC [3] [µg/mL] | MIC [4] [µg/mL] | MIC [5] [µg/mL] | MIC [6] [µg/mL] | MIC [7] [µg/mL] | MIC [8] [µg/mL] | MIC [9] [µg/mL] | MIC [10] [µg/mL] | MIC [11] [µg/mL] | MIC [12] [µg/mL]
CN[n+]1c(N)cc(N)nc1SCC1=C(C(=O)[O-])N2C(=O)C(NC(=O)/C(=N\OC(C)(C)C(=O)O)c3cnc(N)s3)C2SC1 (stereo unspecified) | 0.13 (≈ 0.204 µM) | 0.03 (≈ 0.047 µM) | 0.25 (≈ 0.391 µM) | 8 (≈ 12.5 µM) | 16 (≈ 25.1 µM) | 16 (≈ 25.1 µM) | 8 (≈ 12.5 µM) | 32 (≈ 50.1 µM) | 0.5 (≈ 0.783 µM) | 1 (≈ 1.57 µM) | 0.5 (≈ 0.783 µM) | 1 (≈ 1.57 µM)
COc1cc(N)nc(SCC2=C(C(=O)[O-])N3C(=O)C(NC(=O)/C(=N\OC(C)(C)C(=O)O)c4cnc(N)s4)C3SC2)[n+]1C (stereo unspecified) | 0.02 (≈ 0.0313 µM) | 0.13 (≈ 0.204 µM) | 0.06 (≈ 0.0939 µM) | 4 (≈ 6.26 µM) | 4 (≈ 6.26 µM) | 1 (≈ 1.57 µM) | 2 (≈ 3.13 µM) | 4 (≈ 6.26 µM) | 0.13 (≈ 0.204 µM) | 0.25 (≈ 0.391 µM) | 0.06 (≈ 0.0939 µM) | 0.25 (≈ 0.391 µM)
C[n+]1cccnc1SCC1=C(C(=O)[O-])N2C(=O)C(NC(=O)/C(=N\OC(C)(C)C(=O)O)c3cnc(N)s3)C2SC1 (stereo unspecified) | 0.25 (≈ 0.421 µM) | 0.13 (≈ 0.219 µM) | 0.5 (≈ 0.842 µM) | 8 (≈ 13.5 µM) | 16 (≈ 27 µM) | 64 (≈ 108 µM) | 8 (≈ 13.5 µM) | 128 (≈ 216 µM) | 8 (≈ 13.5 µM) | 1 (≈ 1.68 µM) | 1 (≈ 1.68 µM) | 2 (≈ 3.37 µM)
CC(C)(O/N=C(\C(=O)NC1C(=O)N2C(C(=O)[O-])=C(CSc3nc(N)cc(N)[n+]3-c3ccc(Cl)cc3)CSC12)c1cnc(N)s1)C(=O)O (stereo unspecified) | 0.13 (≈ 0.181 µM) | 0.25 (≈ 0.347 µM) | 0.13 (≈ 0.181 µM) | 4 (≈ 5.55 µM) | 1 (≈ 1.39 µM) | 2 (≈ 2.78 µM) | 2 (≈ 2.78 µM) | 4 (≈ 5.55 µM) | 0.25 (≈ 0.347 µM) | 0.5 (≈ 0.694 µM) | 0.25 (≈ 0.347 µM) | 1 (≈ 1.39 µM)
CC(C)(O/N=C(\C(=O)NC1C(=O)N2C(C(=O)[O-])=C(CSc3nc(N)cc(N)[n+]3-c3ccccc3)CSC12)c1cnc(N)s1)C(=O)O (stereo unspecified) | 0.06 (≈ 0.0875 µM) | 0.13 (≈ 0.19 µM) | 0.13 (≈ 0.19 µM) | 4 (≈ 5.83 µM) | 0.5 (≈ 0.729 µM) | 2 (≈ 2.92 µM) | 2 (≈ 2.92 µM) | 4 (≈ 5.83 µM) | 0.25 (≈ 0.365 µM) | 0.5 (≈ 0.729 µM) | 0.25 (≈ 0.365 µM) | 0.5 (≈ 0.729 µM)
Cc1cccc(C)c1-[n+]1c(N)cc(N)nc1SCC1=C(C(=O)[O-])N2C(=O)C(NC(=O)/C(=N\OC(C)(C)C(=O)O)c3cnc(N)s3)C2SC1 (stereo unspecified) | 0.25 (≈ 0.35 µM) | 0.5 (≈ 0.7 µM) | 0.25 (≈ 0.35 µM) | 8 (≈ 11.2 µM) | 2 (≈ 2.8 µM) | 2 (≈ 2.8 µM) | 4 (≈ 5.6 µM) | 4 (≈ 5.6 µM) | 1 (≈ 1.4 µM) | 2 (≈ 2.8 µM) | 0.5 (≈ 0.7 µM) | 2 (≈ 2.8 µM)
C[n+]1ccc(N)nc1SCC1=C(C(=O)[O-])N2C(=O)C(NC(=O)/C(=N\OC(C)(C)C(=O)O)c3cnc(N)s3)C2SC1 (stereo unspecified) | < 0.008 | 0.06 (≈ 0.0986 µM) | 0.03 (≈ 0.0493 µM) | 2 (≈ 3.29 µM) | 1 (≈ 1.64 µM) | 2 (≈ 3.29 µM) | 1 (≈ 1.64 µM) | 4 (≈ 6.57 µM) | 0.03 (≈ 0.0493 µM) | 0.13 (≈ 0.214 µM) | 0.03 (≈ 0.0493 µM) | 0.06 (≈ 0.0986 µM)
CNc1cc2n(C)cc[n+]2c(SCC2=C(C(=O)[O-])N3C(=O)C(NC(=O)/C(=N\OC(C)(C)C(=O)O)c4cnc(N)s4)C3SC2)n1 (stereo unspecified) | 0.03 (≈ 0.0453 µM) | 0.13 (≈ 0.196 µM) | 0.25 (≈ 0.378 µM) | 8 (≈ 12.1 µM) | 4 (≈ 6.04 µM) | 4 (≈ 6.04 µM) | 4 (≈ 6.04 µM) | 8 (≈ 12.1 µM) | 0.13 (≈ 0.196 µM) | 0.5 (≈ 0.756 µM) | 0.13 (≈ 0.196 µM) | 0.5 (≈ 0.756 µM)
